Source: PubChem BioAssay (Broad Institute)
A selection: hits, their analogues and other compounds. The true share with any hit is near 2.1%.
ERp5 inh: inhibitors of human ERp5; 0.05% of 350,000 active; ERp5 insulin aggregation, absorbance 650 nm, 90 min; inhibition, % at 9.99 µM; Q15084; AID 651711;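 active = mean replicate inhibition above about 25%, with every replicate also reaching it, limit read from the data, passing the limit was not always enough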
PDI inh: inhibitors of human protein disulfide isomerase; PDI insulin aggregation turbidity, A650, 90 min; 0.052% of 350,000 active; inhibition, % at 10 µM; P07237;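 active = mean inhibition across replicates of 30% or more, whatever share of single replicates reach that level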
FN deposit inh: fibronectin deposition inhibition; AID 743247; 0.086% of 350,000 active; inhibition, % at 12.6 µM; AH1F fibroblasts, Alexa488-fibronectin deposition fluorescence, overnight;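 active = mean inhibition across replicates of 30% or more, regardless of how many single replicates reach that level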
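Material – AH1F fibroblast monolayer, labelled fibronectin deposition · Reagent – labelled fibronectin 24 nM · Timing – 1 h adhesion, overnight exposure · Measured by – fluorescence at 485 nm excitation, 525 nm emission · Read-out – inhibition of fibronectin deposition signal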
FGF22 binding: shifts melting point of recombinant human FGF22; recombinant FGF22 thermal shift, SYPRO orange fluorescence; percent of sucrose octasulfate shift, DMSO zero; Q9HCT0; 1.5% of 340,000 active; AID 651658; activity (Tm shift, normalised), % at 9.99 µM;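 active = mean Tm shift, scaled 0 neutral to 100 positive control, at about 1.3% or above, every replicate too, limit read from the data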
Target sequence (Q9HCT0 whole entry, looked up): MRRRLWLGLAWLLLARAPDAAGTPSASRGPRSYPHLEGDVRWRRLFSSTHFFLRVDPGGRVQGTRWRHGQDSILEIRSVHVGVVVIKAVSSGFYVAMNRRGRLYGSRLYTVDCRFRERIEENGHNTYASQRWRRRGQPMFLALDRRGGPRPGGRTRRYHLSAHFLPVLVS
ARNT-TACC3 inh: ARNT/TACC3 interaction disruption; Q9Y6A5; AlphaScreen His-ARNT PAS-B/GST-TACC3 binding, luminescence; TACC3 fragment carries E629A point mutation; inhibition, % at 9.99 µM; 0.66% of 390,000 active; AID 623870;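 active = mean inhibition of replicates at least 50% and at least half of replicates each reaching 50%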
AF4-AF9 inh: inhibitors of human MLL-AF4/AF9 interaction | P42568 | AlphaScreen, biotin-AF4 peptide binding to FLAG-AF9 | inhibition, % at 10 µM | 0.47% of 350,000 active | AID 651704;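 active = every replicate reaching a set inhibition limit, whatever the replicate mean, cut at about 25% in these data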
Of the large screens only hits and unclear results are named; the others gave an inactive call; ! = repeats disagree.

COC(=O)C[C@@H]1C[C@H]2c3cc(NC(=O)c4cccnc4)ccc3O[C@H]2[C@@H](CO)O1	none (no result: PDI inh)
Cn1c(-c2ccc3c(c2)OCO3)cnc1N	ARNT-TACC3 inh 54 (no result: ERp5 inh, FGF22 binding, AF4-AF9 inh)
CCCc1nc2sc3c(c2c(=O)[nH]1)CCCC3	FGF22 binding 43
Cc1nn(C)c(Cl)c1C(=O)NCC(=O)Nc1ccc(C(C)C)cc1	FGF22 binding 44
O=C(CN1CCCCCC1)N1c2ccccc2C=Cc2ccccc21	none (no result: FGF22 binding, AF4-AF9 inh)
S=c1[nH]nc(-c2ccccn2)n1/N=C/c1cccc(Cl)c1	ARNT-TACC3 inh 61
CC(=O)Nc1cc(C(=O)N2CCc3ccccc3C2)ccc1Sc1ccc(Cl)cc1	none
CCCn1nc(C(=O)Nc2nc3ccccc3[nH]2)c2ccccc2c1=O	FGF22 binding 43.1 (no result: ARNT-TACC3 inh)
C[C@@H]1CCCCO[C@H](CN(C)CC2CCCCC2)[C@H](C)CN([C@@H](C)CO)C(=O)c2cc(NC(=O)C3CCCCC3)ccc2O1	none (no result: PDI inh, FN deposit inh)
COC(=O)c1ccc(N=Cc2c(C(F)(F)F)[nH]n(C)c2=O)cc1	none
CCN(CC)c1ccc(C=Nc2cc(C)ccc2C)c(O)c1	none (no result: ARNT-TACC3 inh)
C[C@H]1CCCCO[C@@H](CN(C)Cc2ccc(C(F)(F)F)cc2)[C@@H](C)CN([C@@H](C)CO)C(=O)c2cc(N(C)C)ccc2O1	AF4-AF9 inh 37 (no result: PDI inh, FN deposit inh)
NC1=C(Br)C(=O)c2ccccc2C1=O	none
Nc1ccc(Cc2nc3c(ccc4ccccc43)[nH]2)cc1	none (no result: FN deposit inh)
C[C@@H]1CN([C@H](C)CO)S(=O)(=O)c2ccc(-c3cncnc3)cc2O[C@H]1CN(C)Cc1ccncc1	none (no result: PDI inh, FN deposit inh)
CN1c2ccc(-c3ccc(C#N)cc3)cc2[C@H]2[C@H](CCN2C(=O)c2cccc(F)c2)[C@@H]1CO	none (no result: PDI inh)
CC1=[N+](C)N(c2ccccc2)C(=O)C1N=Cc1ccccc1Cl (centres undefined)	none
Cc1cc[n+](C(C)C(=O)c2ccc(Cl)cc2)cc1 (centres undefined)	ARNT-TACC3 inh 56
CO[C@H]1CN(C)C(=O)c2cc(NC(=O)Nc3cc(Cl)cc(Cl)c3)ccc2OC[C@H](C)NC[C@H]1C	FN deposit inh 32! (no result: PDI inh, FGF22 binding, ARNT-TACC3 inh, AF4-AF9 inh)
COc1cccc(C(=O)Oc2cc3c4c(c2)C(C)=CC(C)(C)N4C(=O)C3=O)c1	AF4-AF9 inh 26 (no result: FN deposit inh)
COc1cc2c(cc1OC)-c1cc(NC3CCCCC3)nc(=O)n1CC2	ARNT-TACC3 inh 46 (no result: ERp5 inh, FN deposit inh, FGF22 binding, AF4-AF9 inh)
CCOc1cc(N2CCOCC2)c(OCC)cc1NC(=O)C(C)Oc1ccccc1 (centres undefined)	AF4-AF9 inh 29 (no result: FN deposit inh)
C[C@@H]1CN([C@H](C)CO)C(=O)Cc2cc(NC(=O)CCN3CCOCC3)ccc2O[C@@H]1CN(C)C(=O)Nc1ccc2c(c1)OCO2	none (no result: PDI inh, FN deposit inh)
CC(=NNC(N)=O)C1=C(O)C(C(C)C)NC1=O (centres undefined)	ARNT-TACC3 inh 60
Cc1cc(C)cc(N(C(=O)c2sc(C)nc2C)C(C(=O)NC(C)(C)C)c2ccncc2)c1 (centres undefined)	FGF22 binding 43
C[C@@H](NC(=O)C[C@@H]1CC[C@@H](NC(=O)Cc2ccccn2)[C@@H](CO)O1)c1ccccc1	none (no result: PDI inh)
CCOc1ccc2nc(-c3ccccc3)nc(SCC(=O)OC)c2c1	none
CC(C)Sc1nc2c(cnn2-c2ccc(F)cc2)c(=O)[nH]1	none
COc1ccc(C)c2sc(N(CCN(C)C)C(=O)c3ccc4ccccc4c3)nc12	AF4-AF9 inh 29
CN(C)CC/C=C1\c2cc(Cl)ccc2Sc2cc(F)c(F)cc21	AF4-AF9 inh 31
COc1cc(/C=C/c2cc(C(F)(F)F)[nH]c(=O)n2)cc(OC)c1OC	none
CC=Cc1ccc2n(c1=O)C[C@@H]1[C@@H](CO)[C@H](C(=O)N[C@@H](C)c3ccccc3)[C@H]2N1Cc1cccnc1 (mixture of isomers)	none (no result: PDI inh, FN deposit inh)
O=C1CC(c2cccc(F)c2)c2c(c3ccccc3[nH]c2=O)O1 (centres undefined)	FGF22 binding 43
O=C(c1cc(O)c(O)c([N+](=O)[O-])c1)c1ccccc1F	AF4-AF9 inh 26
COc1ccc(NC(=O)Nc2ccc3c(c2)C(=O)N([C@H](C)CO)C[C@@H](C)[C@H](CN(C)S(=O)(=O)c2ccc(OC)cc2)O3)cc1	none (no result: PDI inh, FN deposit inh)
